Results published in ChEMBL document CHEMBL1123888, “Aldosterone antagonists. 2. Synthesis and biological activities of 11,12-dehydropregnane derivatives” (J Med Chem, 1987).
The source made the active and inactive calls. The rule behind the calls is not given here.

Tests used:
[1] = target: T1, Mineralocorticoid receptor (Rattus norvegicus) (UniProt P22199); assay: Relative binding affinity against Mineralocorticoid receptor in Male Sprague-Dawley rats
T1 sequence (whole entry): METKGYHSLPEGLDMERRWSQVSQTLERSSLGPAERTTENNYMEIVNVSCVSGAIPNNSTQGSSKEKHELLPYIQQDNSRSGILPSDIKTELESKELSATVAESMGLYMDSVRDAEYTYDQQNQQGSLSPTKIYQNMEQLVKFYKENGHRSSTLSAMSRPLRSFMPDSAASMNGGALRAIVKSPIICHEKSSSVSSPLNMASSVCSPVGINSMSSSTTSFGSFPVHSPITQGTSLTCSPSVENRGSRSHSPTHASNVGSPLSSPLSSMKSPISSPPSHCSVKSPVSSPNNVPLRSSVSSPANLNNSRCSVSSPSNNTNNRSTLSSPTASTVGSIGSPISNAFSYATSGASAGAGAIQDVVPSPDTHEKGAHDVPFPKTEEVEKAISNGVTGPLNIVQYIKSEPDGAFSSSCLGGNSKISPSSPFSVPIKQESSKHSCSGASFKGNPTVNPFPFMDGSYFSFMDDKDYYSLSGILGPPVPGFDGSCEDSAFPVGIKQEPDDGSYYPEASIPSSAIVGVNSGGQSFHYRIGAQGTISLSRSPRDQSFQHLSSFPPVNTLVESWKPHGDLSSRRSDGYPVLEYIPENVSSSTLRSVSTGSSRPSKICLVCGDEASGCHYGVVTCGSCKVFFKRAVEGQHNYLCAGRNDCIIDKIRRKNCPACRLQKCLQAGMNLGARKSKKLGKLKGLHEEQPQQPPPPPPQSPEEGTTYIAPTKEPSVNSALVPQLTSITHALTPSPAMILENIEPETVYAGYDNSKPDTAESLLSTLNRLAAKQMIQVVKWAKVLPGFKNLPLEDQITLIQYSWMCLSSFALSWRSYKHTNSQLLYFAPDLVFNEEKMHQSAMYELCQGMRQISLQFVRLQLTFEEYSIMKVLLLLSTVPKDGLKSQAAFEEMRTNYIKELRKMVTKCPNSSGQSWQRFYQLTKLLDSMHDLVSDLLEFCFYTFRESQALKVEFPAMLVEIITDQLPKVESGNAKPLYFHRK
Outline: (§1)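 Renal cytosol came from male Sprague-Dawley rats (4-8 weeks) adrenalectomized bilaterally 1 or 2 days earlier. It was incubated with various competitor concentrations and about 1 nM [3H]Ald for 42-48 h at 0 °C or 100-120 min at 25 °C. Bound and free steroid were separated by DCC.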

[2] = target: T2, Androgen receptor (Rattus norvegicus) (UniProt P15207); assay: In vivo relative androgenic activity in Male Sprague-Dawley rats; type: functional, organism-based
T2 sequence (whole entry): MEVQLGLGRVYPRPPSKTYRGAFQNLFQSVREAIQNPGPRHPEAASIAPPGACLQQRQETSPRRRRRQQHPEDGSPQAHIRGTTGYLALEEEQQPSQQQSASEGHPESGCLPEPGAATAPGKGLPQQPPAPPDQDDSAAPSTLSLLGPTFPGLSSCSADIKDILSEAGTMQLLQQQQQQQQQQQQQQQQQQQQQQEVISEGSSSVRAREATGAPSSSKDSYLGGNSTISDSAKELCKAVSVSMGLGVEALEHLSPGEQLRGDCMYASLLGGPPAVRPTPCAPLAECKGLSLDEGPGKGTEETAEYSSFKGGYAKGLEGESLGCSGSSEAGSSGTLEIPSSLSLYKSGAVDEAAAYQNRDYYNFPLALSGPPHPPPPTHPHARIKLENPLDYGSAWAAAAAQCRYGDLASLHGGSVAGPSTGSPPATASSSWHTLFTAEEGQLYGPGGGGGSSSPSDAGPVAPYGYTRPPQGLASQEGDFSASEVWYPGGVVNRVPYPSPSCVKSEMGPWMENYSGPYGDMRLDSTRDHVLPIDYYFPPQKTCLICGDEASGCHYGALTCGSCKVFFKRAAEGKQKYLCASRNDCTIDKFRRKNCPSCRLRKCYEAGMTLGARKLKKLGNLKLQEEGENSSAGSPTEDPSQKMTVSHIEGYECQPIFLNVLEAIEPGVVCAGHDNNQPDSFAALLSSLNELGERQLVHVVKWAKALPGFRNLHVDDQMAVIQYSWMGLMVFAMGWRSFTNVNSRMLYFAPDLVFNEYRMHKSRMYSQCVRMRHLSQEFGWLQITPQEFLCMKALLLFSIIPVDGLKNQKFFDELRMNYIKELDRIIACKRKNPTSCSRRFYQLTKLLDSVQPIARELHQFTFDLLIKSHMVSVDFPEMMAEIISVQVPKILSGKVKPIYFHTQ

[3] = target: T2, Androgen receptor (Rattus norvegicus); assay: Relative binding affinity against Androgen receptor in Male Sprague-Dawley rats
Outline: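 Rat ventral prostate cytosol from 4-8-week-old rats castrated 1 day earlier. Incubated with various competitor concentrations and about 1 nM [3H]DHT or [3H]methyltrienolone for 16-20 h at 0 °C. Bound and free steroid separated by dextran-coated charcoal.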

[4] = target: T3, Progesterone receptor (Rattus norvegicus) (UniProt Q63449); assay: In vivo relative Progestational activity in Male Sprague-Dawley rats was determined.; type: functional, organism-based
T3 sequence (whole entry): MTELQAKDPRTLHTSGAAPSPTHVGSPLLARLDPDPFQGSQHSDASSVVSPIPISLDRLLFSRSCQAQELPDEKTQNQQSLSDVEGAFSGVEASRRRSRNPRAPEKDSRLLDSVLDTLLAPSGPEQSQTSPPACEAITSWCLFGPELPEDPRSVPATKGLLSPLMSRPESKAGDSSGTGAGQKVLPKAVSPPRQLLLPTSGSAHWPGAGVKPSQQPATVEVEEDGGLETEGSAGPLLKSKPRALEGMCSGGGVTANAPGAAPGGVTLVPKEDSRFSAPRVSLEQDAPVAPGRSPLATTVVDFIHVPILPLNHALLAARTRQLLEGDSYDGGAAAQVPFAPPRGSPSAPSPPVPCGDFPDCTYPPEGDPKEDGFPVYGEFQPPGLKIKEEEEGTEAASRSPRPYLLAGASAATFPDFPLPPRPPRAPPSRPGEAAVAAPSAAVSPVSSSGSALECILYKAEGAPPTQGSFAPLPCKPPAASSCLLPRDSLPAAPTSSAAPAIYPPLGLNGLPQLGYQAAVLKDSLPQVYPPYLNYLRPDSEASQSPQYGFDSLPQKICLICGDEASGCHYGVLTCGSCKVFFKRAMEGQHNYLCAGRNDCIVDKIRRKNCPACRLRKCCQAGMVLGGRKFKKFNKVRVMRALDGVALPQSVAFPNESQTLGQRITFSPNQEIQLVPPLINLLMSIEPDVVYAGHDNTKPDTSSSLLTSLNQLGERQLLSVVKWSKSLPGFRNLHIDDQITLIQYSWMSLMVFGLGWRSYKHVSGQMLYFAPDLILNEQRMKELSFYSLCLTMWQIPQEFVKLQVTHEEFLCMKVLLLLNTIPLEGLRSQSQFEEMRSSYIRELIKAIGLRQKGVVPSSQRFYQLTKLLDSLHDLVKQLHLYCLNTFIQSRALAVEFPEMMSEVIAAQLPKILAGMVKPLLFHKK

[5] = target: T3, Progesterone receptor (Rattus norvegicus); assay: Relative binding affinity against progesterone receptor in […]
[6] = target: T1, Mineralocorticoid receptor (Rattus norvegicus); assay: Displacement of [3]Aldosterone from mineralocorticoid receptor of rat renal cytosol at 0 degree Centigrade; outline: as §1
[7] = target: T1, Mineralocorticoid receptor (Rattus norvegicus); assay: Relative binding affinity to the rat mineralocorticoid receptor determined in rat renal cytosol using [3]Ald as ligand; outline: as §1
[8] = target: T1, Mineralocorticoid receptor (Rattus norvegicus); assay: Relative anti-mineralocorticoid potency compared to Spironolactone after oral administration; type: functional, organism-based
Outline: (§2)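 Male rats were bilaterally adrenalectomized (bioassay modified from Kagawa). Ald (1 µg/kg) was given sc, immediately followed by test compound in sesame oil sc or orally. Urine was collected from 2 to 6 h after steroid. Potency came from the urinary Na/K ratio of sample versus control, with 95% confidence limits.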

[9] = target: T1, Mineralocorticoid receptor (Rattus norvegicus); assay: Antagonist activity against Mineralocorticoid receptor after subcutaneous administration in Male Sprague Dawley rats; (+) =positive; type: functional, organism-based; conditions: filed as antagonist; outline: as §2
[10] = target: T1, Mineralocorticoid receptor (Rattus norvegicus); assay: Antagonist activity against Mineralocorticoid receptor after oral administration in Male Sprague Dawley rats; (+) =positive; type: functional, organism-based; conditions: filed as antagonist; outline: as §2
[11] = target: T1, Mineralocorticoid receptor (Rattus norvegicus); assay: Relative binding affinity against mineralocorticoid receptor determined in rat renal cytosol using [3]Ald as ligand; outline: as §1
[12] = target: T3, Progesterone receptor (Rattus norvegicus); assay: Relative binding affinity against progesterone receptor determined in rat […] cytosol using [3H]DHT as ligand
[13] = target: T1, Mineralocorticoid receptor (Rattus norvegicus); assay: Antagonist activity against Mineralocorticoid receptor was determined after subcutaneous administration in Male Sprague Dawley rats; type: functional, organism-based; outline: as §2
[14] = species: Rattus norvegicus; assay: Displacement of [3H]promegestone from progestin receptor of rat uterine cytosol at 0 degree Centigrade
Outline: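 Uteri from estradiol-primed rats supplied the cytosol. It was incubated with various competitor concentrations and about 1 nM [3H]promegestone for 16-20 h at 0 °C. Bound and free steroid were separated by DCC. RBA (progesterone = 100%) = 100 × ratio of the 50%-inhibition concentrations of standard and competitor.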

[15] = target: T1, Mineralocorticoid receptor (Rattus norvegicus); assay: Agonist activity against Mineralocorticoid receptor was determined after subcutaneous administration in Male Sprague Dawley rats; (+) =positive; type: functional, organism-based; conditions: filed as agonist

SMILES: C[C@]12CCC(=O)C=C1CC[C@@H]1[C@@H]2[C@H]2C[C@]3(CO2)[C@@H](C(=O)CO)CC[C@@H]13
- relative binding affinity (RBA) [1]: 50

SMILES: C[C@]12CC[C@H]3[C@@H](CCC4CC(=O)CC[C@@H]43)[C@@H]1CC[C@@H]2O (stereo partly drawn)
- Relative activity [2]: 0.1
- relative binding affinity (RBA) [3]: 59

SMILES: CC(=O)[C@H]1CC[C@H]2[C@@H]3CCC4=CC(=O)CC[C@]4(C)[C@H]3C=C[C@]12C
- Relative activity [4]: 3
- relative binding affinity (RBA) [5]: 220

SMILES: CC12CCC(=O)C=C1CCC1C2C=CC2(C)C1C1CC1[C@@]21CCC(=O)O1 (stereo partly drawn)
- RBA [6]: 310%
- RBA [7]: 650%

SMILES: CC(=O)S[C@@H]1CC2=CC(=O)C=CC2(C)C2C=CC3(C)C(CC[C@@]34CCC(=O)O4)C21 (stereo partly drawn)
- Relative potency [8]: 0.77
- RBA [7]: 71%
- Activity [9]: Antagonist
- Activity [10]: Antagonist
- RBA [11]: 23%
- RBA [12]: 3.9%
- Activity [13]: inactive

SMILES: CC12CCC(=O)C=C1CCC1C2C=CC2(C)C(O)CCC12 (stereo not drawn)
- Relative activity [2]: 0.7
- relative binding affinity (RBA) [3]: 120

SMILES: CC(=O)[C@H]1CC[C@H]2[C@@H]3CCC4=CC(=O)CC[C@]4(C)[C@H]3CC[C@]12C
- Relative activity [4]: 1
- RBA [5]: 100%

SMILES: CC12C=CC(=O)C=C1CCC1C2C=CC2(C)C1CC[C@@]21CCC(=O)O1 (stereo partly drawn)
- RBA [7]: 71%
- RBA [14]: 7.5%
- Activity [15]: Agonist
- RBA [11]: 120%
- Activity [13]: inactive

SMILES: CC12CCC(=O)C=C1C[C@@H](SC(=O)c1ccccc1)C1C2C=CC2(C)C1CC[C@@]21CCC(=O)O1 (stereo partly drawn)
- RBA [6]: 11%
- RBA [7]: 18%
- RBA [14]: 25%
- Activity [13]: inactive

SMILES: CC12CCC(=O)C=C1C=CC1C2C=CC2(C)C1C1CC1[C@@]21CCC(=O)O1 (stereo partly drawn)
- RBA [6]: 290%
- RBA [7]: 320%
- RBA [12]: 210%
- Activity [13]: inactive

SMILES: CC12C=CC3C(CCC4CC(=O)CCC43C)C1CCC2O (stereo not drawn)
- Relative activity [2]: 1
- relative binding affinity (RBA) [3]: 81
